# Laboratory results: ChEMBL document CHEMBL3585302, “Synthesis and antibacterial activities of cadiolides A, B and C and analogues” (Bioorg Med Chem, 2015)
# Experiments:
# Escherichia coli [1] = experiment: Antibacterial activity against Escherichia coli CECT 100 assessed as inhibition of microbial growth incubated for 18 hrs by 2-fold microtiter broth dilution method; assay type: functional, organism-based; settings: CECT 100, 18 h
# Outline: (§1)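 Compounds in DMSO, ten 2-fold serial dilutions (125 down to 0.24 µg/mL tested). Bacteria at OD620 = 0.001 in Nutrient Broth mixed 1:1 with dilutions. Incubated overnight (18 h) at 28°C or 37°C according to strain. Growth read turbidimetrically at OD620. MIC is the lowest concentration giving complete growth inhibition. Triplicate runs. Tetracycline as reference.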
# [2] = Toxicity in human neutrophils assessed as induction of necrosis at 100 uM incubated for 24 hrs by annexin V-FITC and propidium iodide staining based cytofluorometry; assay type: cell-based; settings: neutrophil
# Outline: (§2)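 Freshly isolated donor neutrophils (2 x 10⁶ cells/mL stock, diluted into supplemented RPMI) cultured 24 h with 30 or 100 µM. Stained with annexin V-FITC/propidium iodide; 1 x 10⁴ cells analysed by flow cytometry. Gating: annexin V+/PI− apoptotic, V+/PI+ late apoptotic/necrotic, V−/PI− viable. Mean ± SEM, n=3, compared against vehicle.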
# [3] = Selectivity index, ratio of cytotoxicity against human neutrophils by MTT assay to antibacterial IC50 against Salmonella typhi CECT 409; assay type: toxicity; settings: read-out: Selectivity Index
# [4] = Cytotoxicity against human neutrophils assessed as reduction in cell viability at 30 uM incubated for 24 hrs by MTT assay; assay type: cell-based; settings: neutrophil
# Outline: (§3)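 Neutrophils from buffy coats of healthy donors were isolated by Ficoll-Hypaque gradient and seeded at 2 x 10⁵ cells/mL in supplemented RPMI. Exposed to 30 or 100 µM for 24 h at 37 °C, then MTT (2 mg/mL in PBS) added for 3 h. Formazan dissolved in DMSO and read at 560 and 630 nm. Mean ± SEM of n=6-9 independent experiments, compared against vehicle.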
# [5] = Selectivity index, ratio of cytotoxicity against human neutrophils by annexin V-FITC and propidium iodide staining based cytofluorometry to antibacterial IC50 against Enterococcus faecalis CECT 481; assay type: toxicity; settings: read-out: Selectivity Index
# Staphylococcus aureus = experiment: Antibacterial activity against Staphylococcus aureus CECT 86 assessed as inhibition of microbial growth incubated for 18 hrs by 2-fold microtiter broth dilution method; assay type: functional, organism-based; settings: CECT 86, 18 h; outline: as §1
# [6] = Toxicity in human neutrophils assessed as cell survival at 30 uM incubated for 24 hrs by annexin V-FITC and propidium iodide staining based cytofluorometry; settings: neutrophil; outline: as §2
# [7] = Selectivity index, ratio of cytotoxicity against human neutrophils by MTT assay to antibacterial IC50 against Escherichia coli CECT 405; assay type: toxicity; settings: read-out: Selectivity Index
# [8] = Selectivity index, ratio of cytotoxicity against human neutrophils by MTT assay to antibacterial IC50 against Staphylococcus aureus CECT 86; assay type: toxicity; settings: read-out: Selectivity Index
# Escherichia coli [9] = experiment: Antibacterial activity against Escherichia coli CECT 405 assessed as inhibition of microbial growth incubated for 18 hrs by 2-fold microtiter broth dilution method; assay type: functional, organism-based; settings: CECT 405, 18 h; outline: as §1
# [10] = Cytotoxicity against human neutrophils assessed as reduction in cell viability at 100 uM incubated for 24 hrs by MTT assay; assay type: cell-based; settings: neutrophil; outline: as §3
# [11] = Toxicity in human neutrophils assessed as induction of apoptosis at 30 and 100 uM incubated for 24 hrs by annexin V-FITC and propidium iodide staining based cytofluorometry; assay type: cell-based; settings: neutrophil; outline: as §2
# [12] = Selectivity index, ratio of cytotoxicity against human neutrophils by annexin V-FITC and propidium iodide staining based cytofluorometry to antibacterial IC50 against Escherichia coli CECT 405; assay type: toxicity; settings: read-out: Selectivity Index
# [13] = test system: Pectobacterium carotovorum; experiment: Antibacterial activity against Erwinia carotovora CECT 225 assessed as inhibition of microbial growth incubated for 18 hrs by 2-fold microtiter broth dilution method; assay type: functional, organism-based; settings: CECT 225, 18 h; outline: as §1
# [14] = Selectivity index, ratio of cytotoxicity against human neutrophils by MTT assay to antibacterial IC50 against Enterococcus faecalis CECT 481; assay type: toxicity; settings: read-out: Selectivity Index
# Bacillus cereus = experiment: Antibacterial activity against Bacillus cereus CECT 148 assessed as inhibition of microbial growth incubated for 18 hrs by 2-fold microtiter broth dilution method; assay type: functional, organism-based; settings: CECT 148, 18 h; outline: as §1
# Salmonella typhi = experiment: Antibacterial activity against Salmonella typhi CECT 409 assessed as inhibition of microbial growth incubated for 18 hrs by 2-fold microtiter broth dilution method; assay type: functional, organism-based, Salmonella enterica subsp. enterica serovar Typhi; settings: Salmonella enterica, CECT 409, 18 h
# Outline: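 Compounds in DMSO, ten 2-fold serial dilutions (125 down to 0.24 µg/mL), mixed 1:1 with bacteria in Nutrient Broth at OD620 = 0.001. Incubated overnight (18 h) at 28 or 37 °C depending on strain. Growth read turbidimetrically at OD620; MIC is the lowest concentration completely inhibiting growth, per CLSI. Triplicate runs; tetracycline reference.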
# [15] = Selectivity index, ratio of cytotoxicity against human neutrophils by annexin V-FITC and propidium iodide staining based cytofluorometry to antibacterial IC50 against Salmonella typhi CECT 409; assay type: toxicity; settings: read-out: Selectivity Index
# Enterococcus faecalis = experiment: Antibacterial activity against Enterococcus faecalis CECT 481 assessed as inhibition of microbial growth incubated for 18 hrs by 2-fold microtiter broth dilution method; assay type: functional, organism-based; settings: CECT 481, 18 h; outline: as §1
# Bacillus subtilis = experiment: Antibacterial activity against Bacillus subtilis CECT 35 assessed as inhibition of microbial growth incubated for 18 hrs by 2-fold microtiter broth dilution method; assay type: functional, organism-based; settings: CECT 35, 18 h; outline: as §1
# [16] = Selectivity index, ratio of cytotoxicity against human neutrophils by annexin V-FITC and propidium iodide staining based cytofluorometry to antibacterial IC50 against Staphylococcus aureus CECT 86; assay type: toxicity; settings: read-out: Selectivity Index
smiles,measurement,setting,value
O=C1O/C(=C\c2ccc(O)c(Br)c2)C(c2cc(Br)c(O)c(Br)c2)=C1C(=O)c1ccco1,IC50,Escherichia coli [1],25.6 µM
same,MIC,Escherichia coli [1],15.6 µg/mL
same,Activity,[2],57%
same,selectivity ratio,[3],5
same,Activity,[4],Non-toxic
same,selectivity ratio,[5],5
same,IC50,Staphylococcus aureus,3.19 µM
same,MIC,Staphylococcus aureus,1.95 µg/mL
same,Activity,[6],Non-toxic
same,selectivity ratio,[7],5
same,selectivity ratio,[8],5
same,IC50,Escherichia coli [9],6.38 µM
same,MIC,Escherichia coli [9],3.9 µg/mL
same,Activity,[10],Toxic
same,Activity,[11],Non-toxic
same,selectivity ratio,[12],5
same,MIC,[13],125 µg/mL
same,selectivity ratio,[14],5
same,IC50,Bacillus cereus,6.38 µM
same,MIC,Bacillus cereus,3.9 µg/mL
same,IC50,Salmonella typhi,3.19 µM
same,MIC,Salmonella typhi,1.95 µg/mL
same,selectivity ratio,[15],5
same,IC50,Enterococcus faecalis,3.19 µM
same,MIC,Enterococcus faecalis,1.95 µg/mL
same,MIC,Bacillus subtilis,125 µg/mL
same,selectivity ratio,[16],5
